Results gathered from unrelated publications.
Target: Calcium/calmodulin-dependent protein kinase type II subunit beta (CAMK2B, Homo sapiens, UniProt Q13554)

SMILES | test | conditions | quantity | result
O=C1Nc2ccc(Cl)cc2C1=Cc1cc(Cl)c(O)c(Cl)c1 | cell-free assay | 0.5 µM | remaining signal | 92%
C[C@@H]1CN(c2cc(-c3nn(C)c4ccc(OC5(C)CC5)cc34)ncn2)C[C@H](C)O1 | cell-free assay, competition with immobilised ligand | 1 µM | remaining binding | 96%
COc1cc2ncnc(Nc3ccc(Oc4ccccc4)cc3C)c2cc1OC | enzyme activity, inhibitor | 1 µM | inhibition | 8%
CCCOc1ccc(OC)c(F)c1C(=O)c1ccc(C(=O)N[C@@H]2CNC[C@H]2NC(=O)c2ccc3[nH]ncc3c2)cc1 | enzyme activity, inhibitor | 10 µM | remaining activity | 53%
O=c1c2ccccc2[nH]c(=S)n1CCN1CCC(=C(c2ccc(F)cc2)c2ccc(F)cc2)CC1 | enzyme activity, inhibitor | 0.5 µM | remaining activity | 102%
COc1cc(Cl)c(C(=O)N[C@@H](CN[C@H]2CC[C@@H](N)CC2)Cc2ccc(C#N)cc2)cc1-c1ccc(CN[C@H](C)c2ccc(C)cc2)o1 | enzyme activity, inhibitor | 1 µM | remaining activity | 94%
CC/C(=N\NC(=O)NCc1cccc(O)c1)c1ccc(O)c(C)c1O | enzyme activity, inhibitor | 0.1 µM | inhibition | -4%
CCCCNc1ncc2c(-c3ccc(F)cc3)nn(C[C@H]3CC[C@H](N)CC3)c2n1 | target engagement in cells, inhibitor, chemoproteomics | 20 mM | inhibition | 29%
CCN(CC)CCNC(=O)c1c(C)[nH]c(/C=C2\C(=O)Nc3ccc(F)cc32)c1C | enzyme activity, inhibitor | 0.3 µM | inhibition | 57%
CCC(=O)N[C@@H]1CC[C@H](C(=O)N(C)c2ccc(-c3nc4ccccc4o3)cc2)C1 | cell-free assay, competition with immobilised ligand | 1 µM | remaining binding | 100%
CC(C)(C)c1nc2c(s1)c1nc(N)ncc1c1ccc(NS(=O)(=O)c3c(F)cccc3F)c(F)c12 | enzyme activity, inhibitor, radiometric | 1 µM | remaining activity | 83%
CO[C@@H](C)c1c(Nc2ccc([C@H](N(C)C(=O)C3CCS(=O)(=O)CC3)C(F)(F)F)cc2)cnc2cc(Cl)nn12 | cell-free assay, competition with immobilised ligand | 1 µM | remaining binding | 94%
COc1cc(-c2cc(-c3ccc(N4CCNCC4)cc3)cnc2C)cc(OC)c1OC | enzyme activity, inhibitor | 1 µM | inhibition | 1%
COc1ccc2c(c1)O[C@H](c1ccc(OC)c(OC)c1)C[C@@H]2NC(=O)C1(c2ccc3c(c2)OC(F)(F)O3)CC1 | cell-free assay, competition with immobilised ligand | 1 µM | remaining binding | 88%
CNC(=O)c1cc(Oc2ccc(NC(=O)Nc3ccc(Cl)c(C(F)(F)F)c3)cc2)ccn1 | enzyme activity, inhibitor | 0.3 µM | inhibition | 27%
CCN(CC)c1ccc(C2=NNC(=O)CC2C)cc1[N+](=O)[O-] (stereo not drawn) | enzyme activity, inhibitor | 10 µM | remaining activity | 96%
O=C1NC(=O)c2cc(Nc3ccc(F)cc3)c(Nc3ccc(F)cc3)cc21 | cell-free assay | 0.5 µM | remaining signal | 98.7%
Cc1sc(C(=O)NC2COC2)cc1-n1cc(NC(=O)Nc2c(F)cccc2Cl)cn1 | enzyme activity, inhibitor | 10 µM | remaining activity | 100%
CN1CC(Oc2cnc(C#N)cc2-c2ccn3nc(NC(=O)C4CC4)cc3c2)C1 | enzyme activity, inhibitor | 1 µM | inhibition | -1%
Oc1ccc(-c2nc(-c3ccncc3)c(-c3ccc(F)cc3)[nH]2)cc1 | cell-free assay | 0.5 µM | remaining signal | 96.4%
CC(C)(O)[C@H]1CC[C@H](Nc2ccc3ncc(-c4cccc(C(F)(F)F)c4)n3n2)CC1 | enzyme activity, inhibitor | 1 µM | remaining activity | 96.9%
Cc1cc(-n2nc(Cc3cc(F)cc(C(F)(F)F)c3)nc2C)ccc1C(N)=O | cell-free assay, competition with immobilised ligand | 1 µM | remaining binding | 100%
Clc1ccc(Nc2nnc(Cc3ccncc3)c3ccccc23)cc1 | cell-free assay | 0.5 µM | remaining signal | 109%
Cc1noc([C@H]2C[C@@H](c3ccc(C(F)(F)F)cc3)CN(C(=O)N3CCS(=O)(=O)C3)C2)n1 | cell-free assay, competition with immobilised ligand | 1 µM | remaining binding | 100%
Cc1ccc(Nc2nccc(N(C)c3ccc4c(C)n(C)nc4c3)n2)cc1S(N)(=O)=O | enzyme activity, inhibitor | 10 µM | inhibition | 29%
CS(=O)(=O)CCNCc1ccc(-c2ccc3ncnc(Nc4ccc(OCc5cccc(F)c5)c(Cl)c4)c3c2)o1 | cell-free assay | 0.5 µM | remaining signal | 93.8%
CS(=O)(=O)N1CCCC(NC(=O)[C@H](CCC2CCCCC2)NC(=O)c2ccc(CNc3ncnc4c3nnn4-c3ccccc3)cc2)C1 (stereo partly drawn) | cell-free assay, competition with immobilised ligand | 0.1 µM | remaining binding | 100%
Cc1ccc(C(=O)Nc2ccc(CN3CCN(C)CC3)c(C(F)(F)F)c2)cc1C#Cc1cnc2cccnn12 | enzyme activity, inhibitor | 23.5 nM | remaining activity | 97%
CCCCN(CCCC)C(=O)CN1C[C@H](c2cc(OC)c3c(c2)OCO3)[C@@H](C(=O)O)[C@@H]1CC(C)(C)CCC | cell-free assay, competition with immobilised ligand | 1 µM | remaining binding | 100%
CC(C)c1ccc(NC(=O)c2cccs2)c(-c2nc3ccccc3[nH]c2=O)c1 | enzyme activity, inhibitor | 1 µM | activity vs control | 108%
